Hits are enriched below; roughly 4.7% of the tested compounds scored in any of these assays.
KCC2 mod = KCC2 cotransporter modulators, thallium flux, primary screen, cell-based, HEK293 KCC2, FluoZin-2 fluorescence, MLSMR. B-score of Tl+ flux slope (higher = more flux/activation; lower = inhibition) at 10 µM. 190,000 tested, 2.2% active. KCC2 cells, thallium flux FluoZin-2 fluorescence;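 active = thallium flux slope and its plate-corrected score both differing from the plate sample mean at a set confidence after two filtering rounds, in either direction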;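 also: slope of fluorescence scaled to starting intensity during 10 to 20 s after thallium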
MrgX1 antag = antagonists of human MrgX1 receptor, primary screen, HEK293 cells, Fluo-4 calcium flux. AID 588676, 2011. BAM8-22 antagonism; active compounds read low. B-score at 10 µM. Mas-related G-protein coupled receptor member X1 (Homo sapiens), Q96LB2. 310,000 tested, 1.3% active;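 active = calcium-response B-score plate-corrected more than 3 library SD below zero, starting fluorescence within 5 deviations, no agonist response on first addition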;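 also: peak minus trough fluorescence over baseline after final BAM8-22 challenge near maximal dose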
Target sequence (Q96LB2 whole entry, looked up): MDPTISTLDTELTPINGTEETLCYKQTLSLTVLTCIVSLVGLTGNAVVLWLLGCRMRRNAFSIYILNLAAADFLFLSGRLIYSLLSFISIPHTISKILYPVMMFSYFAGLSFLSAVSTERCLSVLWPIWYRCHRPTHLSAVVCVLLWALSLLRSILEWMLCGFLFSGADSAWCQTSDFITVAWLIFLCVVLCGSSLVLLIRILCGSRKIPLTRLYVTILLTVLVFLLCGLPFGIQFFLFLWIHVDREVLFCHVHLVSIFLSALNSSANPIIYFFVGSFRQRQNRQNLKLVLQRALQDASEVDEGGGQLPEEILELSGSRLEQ
RGS4 inh = RGS4 inhibitors, primary screen, cell-based, HEK293 M3R inducible RGS4, calcium flux; Regulator of G-protein signaling 4 (Homo sapiens), P49798; Fluo-4 calcium flux; active compounds read high; triggered by carbachol at its EC20; B-score at 10 µM; 310,000 tested, 0.45% active;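 active = B-score, a plate-corrected calcium signal, over three deviations above library mean, with baseline fluorescence within five deviations of library mean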;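 also: RGS4 expression induced by doxycycline in cells with stable M3 receptor; B-score is computed from the integrated fluorescence ratio over baseline after carbachol; higher B-score means a larger calcium signal and so more RGS4 inhibition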
Target sequence (P49798 whole entry, looked up): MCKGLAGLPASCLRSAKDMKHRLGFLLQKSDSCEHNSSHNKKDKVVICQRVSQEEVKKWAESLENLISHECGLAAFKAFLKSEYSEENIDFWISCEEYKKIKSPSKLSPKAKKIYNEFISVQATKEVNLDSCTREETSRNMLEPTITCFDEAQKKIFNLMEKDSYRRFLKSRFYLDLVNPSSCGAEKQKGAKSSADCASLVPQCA
MrgX1 allo act = positive allosteric modulators of MrgX1, primary screen, HEK293 cells, Fluo-4 calcium flux; FDSS; active compounds read high; B-score at 10 µM; 310,000 tested, 0.63% active;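 active = plate-corrected calcium response at least 3 library SD above typical, normal starting fluorescence, not activating the receptor alone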;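 also: compound read alongside a low EC10 to EC30 dose of BAM8-22 agonist; peak minus trough fluorescence over baseline measured at the second addition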
RGS4 pot = RGS4 potentiators or activators, primary screen, cell-based, HEK293 M3R inducible RGS4, calcium flux | carbachol calcium flux Fluo4; active compounds read low | B-score at 10 µM | 310,000 tested, 0.92% active;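 active = B-score of the integrated calcium signal more than 4 SD below the library mean, with starting fluorescence not abnormally high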;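 also: negative B-score means reduced calcium response which marks RGS4 activation or potentiation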
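Material: Inducible-RGS4 HEK293 cells carrying M3 receptor; also added: carbachol at ECmax as muscarinic agonist stimulus; incubation: compound preincubation 20 min at room temperature before agonist; signal: Fluo4-AM (2 µM) calcium-flux fluorescence, kinetic read; measure: integrated calcium ratio converted to B score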
MrgX1 ag = agonists of human MrgX1 receptor, primary screen, HEK293 cells, Fluo-4 calcium flux. Mas-related G-protein coupled receptor member X1 (Homo sapiens), Q96LB2. B-score at 10 µM. 310,000 tested, 0.44% active. Fluo-4 calcium fluorescence, agonist mode; active compounds read high;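 active = calcium response B-score plate-corrected fluorescence ratio at least 3 library SD, with starting fluorescence B-score inside 5 SD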
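Material: MrgX1-expressing HEK293 cells / Dosing: compound as first of three additions / Incubation: overnight seeding, then 1 h dark dye loading / Signal: Fluo-4 NW calcium fluorescence / Evaluation: B-scored fluorescence response ratio / Benchmarks: positive and negative control wells on each plate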
MrgX1 antag conf = MrgX1 receptor antagonists, duplicate retest, confirmation, HEK293 cells, Fluo-4 calcium flux; 2,300 tested, 19% active; shares compounds with MrgX1 antag; BAM8-22 calcium flux; active compounds read low; remaining BAM8-22 calcium response % of control (active compounds read low), % at 10 µM; AID 602420, 2012;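 active = remaining agonist calcium response no higher than 100% minus 3 SD of agonist-only control wells, with starting fluorescence near control levels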;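 also: agonist BAM8-22 given at a near maximal EC90 to ECmax level; peak minus minimum fluorescence divided by baseline after agonist addition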
HEK293 Ca flux = nonspecific calcium signal in parental HEK293, confirmation, counter-screen for MrgX1 antagonist project, parental HEK293 cells, Fluo-4 calcium flux; fluorescence ratio F(max-min)/F0 at 10 µM; 4,000 tested, 2% active; Fluo-4 calcium fluorescence, FDSS; shares compounds with MrgX1 antag;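 active = duplicate-averaged calcium fluorescence ratio at least three times the standard deviation of buffer wells, a nonspecific response in parental cells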
HEK293 Ca counter = calcium response in parental HEK293 cells, primary screen, counter-screen for MrgX1 allosteric activator project, cell-based, Fluo-4 calcium flux, duplicate; shares compounds with MrgX1 antag; Fluo-4 fluorescence ratio; active compounds read high; fluorescence ratio F(max-min)/F0 at 10 µM; 4,000 tested, 0.4% active;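 active = calcium fluorescence ratio, averaged over duplicates, at least 3 SD of the buffer-well ratio, meaning a nonspecific response in receptor-free cells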;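 also: untransfected parental HEK293 lacking MrgX1 used as counterscreen for MrgX1 allosteric activators; fluorescence change taken during the second addition on a kinetic imager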
HEK293 Ca cntr2 = calcium response in parental HEK293 cells, primary screen, counter-screen for MrgX1 agonist project, cell-based, Fluo-4 calcium flux, duplicate, agonist mode; 4,000 tested, 8.7% active; Fluo-4 calcium fluorescence (FDSS); active compounds read high; shares compounds with MrgX1 antag; AID 624115, 2012; fluorescence ratio F(max-min)/F0 at 10 µM;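 active = calcium fluorescence ratio at least three times the spread of buffer wells, meaning a non-specific response in parental cells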
Numbers without * were called inactive; i = inactive; · = no result shown; ! = not active in a repeat.

SMILES	KCC2 mod	MrgX1 antag	RGS4 inh	MrgX1 allo act	RGS4 pot	MrgX1 ag	MrgX1 antag conf	HEK293 Ca flux	HEK293 Ca counter	HEK293 Ca cntr2
COc1ccc(NC(=O)CSc2ccccn2)cc1OC	0.027	-4.8*	i	i	i	i	i	i	i	i
O=C(O)Cn1nnnc1-c1ccc(F)cc1	-0.068	-5.6*	i	i	i	i	i	i	i	i
Cc1ccc(S(=O)(=O)N2CCN(C(=O)COC(=O)C3CCC3)CC2)cc1	·	i	i	i	i	i	·	·	·	·
O=S(=O)(c1ccc(NC(=S)NCc2ccc(F)cc2)cc1)N1CCOCC1	·	i	i	i	i	i	·	·	·	·
COc1ccccc1OCc1nc(C#N)c(NCc2ccco2)o1	-1	i	i	i	i	i	·	·	·	·
Cc1nc2cc(C(=O)NCc3ccc4c(c3)OCO4)ccc2n1-c1ccc(Br)cc1	-2.4	-4.8*	i	i	i	i	i	i	i	i
NC(=O)c1cccc2ccccc12	0.15	i	i	i	i	i	·	·	·	·
O=C(NC(=S)Nc1ccccc1N1CCOCC1)c1cccs1	39*	-4.7*	i	i	i	i	i	i	i	i
CCC(=O)Nc1c(-c2ccc(Cl)cc2)c(=O)c2ccccc2n1C	·	i	i	i	i	i	·	·	·	·
O=C(O)CCCn1nc(-c2ccccc2)c2ccccc21	-2	i	i	i	i	i	·	·	·	·
Oc1c(C=Nc2cccnc2)sc2ccccc12	-1	-4.9*	i	i	i	i	i	i	i	i
COc1cc2oc3ccccc3c2cc1N(CC(=O)N(C)C)S(=O)(=O)c1ccccc1	-0.64	i	i	i	i	i	·	·	·	·
COc1ccc(C)cc1N(CC(=O)Nc1ccc(S(=O)(=O)N2CCOCC2)cc1)S(C)(=O)=O	·	-5.2*	i	i	i	i	i	i	i	i
C/C(=N\NC(=O)c1ccc(O)cc1)c1cc2ccccc2o1	-2.5	i	i	i	i	i	·	·	·	·
S=C(NCCNC(=S)Nc1ccccc1Cl)Nc1ccccc1Cl	·	-4.7*	i	i	i	i	85%*	i	i	i
CC(C)c1nnc(NC(=O)c2nc(S(=O)(=O)Cc3ccccc3)ncc2Cl)s1	·	-5.3*	i	i	i	i	81%*	i	i	i
S=C(NCc1cccs1)Nc1cccc(Cl)c1	·	-5.1*	i	i	i	i	i	i	i	i
Cc1cc(NC(=S)Nc2cccnc2)ccc1Br	0.69	-5.2*	i	i	i	i	86%*	i	i	i
CCn1c(CNc2ccc(C)cc2)nnc1SCC(=O)NCc1ccccc1	-0.35	i	i	i	i	i	·	·	·	·
CSc1ccccc1C(=O)Nc1ccccc1C(=O)NC(C)C	0.53	i	i	i	i	i	·	·	·	·
CCCN(C(=O)c1ccc(OCC(C)C)cc1)c1c(N)n(Cc2ccccc2)c(=O)[nH]c1=O	·	i	i	i	i	i	·	·	·	·
Cc1ccc(C)c(NS(=O)(=O)c2c(C)nc3sccn3c2=O)c1	·	i	i	i	i	i	·	·	·	·
COC(=O)[C@@]1(Cc2ccc(F)cc2)[C@H]2c3cc(C(=O)N(C)C)n(Cc4ccc(OC)c(OC)c4)c3C[C@H]2CN1C(=O)c1ccccc1	-0.59	i	i	i	i	i	·	·	·	·
CCC(C(=O)OCC(=O)c1c(N)n(CC(C)C)c(=O)n(C)c1=O)c1ccccc1 (centres undefined)	·	i	i	i	i	i	·	·	·	·
CCC(NC(=O)c1cc(COc2ccc(F)cc2Cl)on1)c1ccncc1 (centres undefined)	·	·	i	·	i	·	·	·	·	·
SMILES	KCC2 mod	MrgX1 antag	RGS4 inh	MrgX1 allo act	RGS4 pot	MrgX1 ag	MrgX1 antag conf	HEK293 Ca flux	HEK293 Ca counter	HEK293 Ca cntr2
COc1ccc(C(CC(=O)O)NS(=O)(=O)c2ccc3c(c2)NC(=O)CO3)cc1 (centres undefined)	·	i	i	i	i	i	·	·	·	·
O=C(Nc1ccc(CN2CCOCC2)cc1)c1cc2ccccn2n1	0.18	-4.9*	i	i	i	i	i	i	i	i
COC(=O)CC1COc2ccccc2N1C(=O)c1cc(OC)c(OC)c(OC)c1 (centres undefined)	·	-5*	i	i	i	i	i	i	i	i
CC(=O)c1cccc(S(=O)(=O)Nc2cccc(S(=O)(=O)NC3=NCCC3)c2)c1	-0.93	i	i	i	i	i	·	·	·	·
O=C(NCCc1ccccc1)C(c1ccccc1F)N(C(=O)c1csnn1)C1CC1 (centres undefined)	·	i	i	i	i	i	·	·	·	·
CCN(CC)CCN1C(=O)Cn2c(C)c(C)c3cccc1c32	2	-5*!	i	i	i	i	i	i	i	i
COc1ccccc1Cn1[nH]nnc1=S	·	i	i	i	i	i	·	·	·	·
C=CCNS(=O)(=O)c1cc2c3c(c1)CCN3C(=O)CC2	·	i	i	i	i	i	·	·	·	·
Oc1cc2c(cc1CN1CCN(c3ncccn3)CC1)OCO2	·	i	i	i	i	i	·	·	·	·
CCCNC(=O)CN1C(=O)NC(c2ccccc2)(c2ccccc2)C1=O	·	i	i	i	i	i	·	·	·	·

Screening results from PubChem.
